Assay results reported in ChEMBL document CHEMBL3853331, “Preparation, Antiepileptic Activity, and Cardiovascular Safety of Dihydropyrazoles as Brain-Penetrant T-Type Calcium Channel Blockers” (J Med Chem, 2016).

Key:
[1] = biological target: Voltage-dependent T-type calcium channel subunit alpha-1H (Homo sapiens, UniProt O95180); experiment: Inhibition of recombinant T-type calcium channel Cav3.2 (unknown origin) expressed in HEK293 cells assessed as inhibition of CaCl2-induced calcium influx preincubated for 3 mins prior CaCl2 addition by Fluo-4-AM dye-based FLIPR assay; type: cell-based
Sequence of Voltage-dependent T-type calcium channel subunit alpha-1H (O95180 whole entry): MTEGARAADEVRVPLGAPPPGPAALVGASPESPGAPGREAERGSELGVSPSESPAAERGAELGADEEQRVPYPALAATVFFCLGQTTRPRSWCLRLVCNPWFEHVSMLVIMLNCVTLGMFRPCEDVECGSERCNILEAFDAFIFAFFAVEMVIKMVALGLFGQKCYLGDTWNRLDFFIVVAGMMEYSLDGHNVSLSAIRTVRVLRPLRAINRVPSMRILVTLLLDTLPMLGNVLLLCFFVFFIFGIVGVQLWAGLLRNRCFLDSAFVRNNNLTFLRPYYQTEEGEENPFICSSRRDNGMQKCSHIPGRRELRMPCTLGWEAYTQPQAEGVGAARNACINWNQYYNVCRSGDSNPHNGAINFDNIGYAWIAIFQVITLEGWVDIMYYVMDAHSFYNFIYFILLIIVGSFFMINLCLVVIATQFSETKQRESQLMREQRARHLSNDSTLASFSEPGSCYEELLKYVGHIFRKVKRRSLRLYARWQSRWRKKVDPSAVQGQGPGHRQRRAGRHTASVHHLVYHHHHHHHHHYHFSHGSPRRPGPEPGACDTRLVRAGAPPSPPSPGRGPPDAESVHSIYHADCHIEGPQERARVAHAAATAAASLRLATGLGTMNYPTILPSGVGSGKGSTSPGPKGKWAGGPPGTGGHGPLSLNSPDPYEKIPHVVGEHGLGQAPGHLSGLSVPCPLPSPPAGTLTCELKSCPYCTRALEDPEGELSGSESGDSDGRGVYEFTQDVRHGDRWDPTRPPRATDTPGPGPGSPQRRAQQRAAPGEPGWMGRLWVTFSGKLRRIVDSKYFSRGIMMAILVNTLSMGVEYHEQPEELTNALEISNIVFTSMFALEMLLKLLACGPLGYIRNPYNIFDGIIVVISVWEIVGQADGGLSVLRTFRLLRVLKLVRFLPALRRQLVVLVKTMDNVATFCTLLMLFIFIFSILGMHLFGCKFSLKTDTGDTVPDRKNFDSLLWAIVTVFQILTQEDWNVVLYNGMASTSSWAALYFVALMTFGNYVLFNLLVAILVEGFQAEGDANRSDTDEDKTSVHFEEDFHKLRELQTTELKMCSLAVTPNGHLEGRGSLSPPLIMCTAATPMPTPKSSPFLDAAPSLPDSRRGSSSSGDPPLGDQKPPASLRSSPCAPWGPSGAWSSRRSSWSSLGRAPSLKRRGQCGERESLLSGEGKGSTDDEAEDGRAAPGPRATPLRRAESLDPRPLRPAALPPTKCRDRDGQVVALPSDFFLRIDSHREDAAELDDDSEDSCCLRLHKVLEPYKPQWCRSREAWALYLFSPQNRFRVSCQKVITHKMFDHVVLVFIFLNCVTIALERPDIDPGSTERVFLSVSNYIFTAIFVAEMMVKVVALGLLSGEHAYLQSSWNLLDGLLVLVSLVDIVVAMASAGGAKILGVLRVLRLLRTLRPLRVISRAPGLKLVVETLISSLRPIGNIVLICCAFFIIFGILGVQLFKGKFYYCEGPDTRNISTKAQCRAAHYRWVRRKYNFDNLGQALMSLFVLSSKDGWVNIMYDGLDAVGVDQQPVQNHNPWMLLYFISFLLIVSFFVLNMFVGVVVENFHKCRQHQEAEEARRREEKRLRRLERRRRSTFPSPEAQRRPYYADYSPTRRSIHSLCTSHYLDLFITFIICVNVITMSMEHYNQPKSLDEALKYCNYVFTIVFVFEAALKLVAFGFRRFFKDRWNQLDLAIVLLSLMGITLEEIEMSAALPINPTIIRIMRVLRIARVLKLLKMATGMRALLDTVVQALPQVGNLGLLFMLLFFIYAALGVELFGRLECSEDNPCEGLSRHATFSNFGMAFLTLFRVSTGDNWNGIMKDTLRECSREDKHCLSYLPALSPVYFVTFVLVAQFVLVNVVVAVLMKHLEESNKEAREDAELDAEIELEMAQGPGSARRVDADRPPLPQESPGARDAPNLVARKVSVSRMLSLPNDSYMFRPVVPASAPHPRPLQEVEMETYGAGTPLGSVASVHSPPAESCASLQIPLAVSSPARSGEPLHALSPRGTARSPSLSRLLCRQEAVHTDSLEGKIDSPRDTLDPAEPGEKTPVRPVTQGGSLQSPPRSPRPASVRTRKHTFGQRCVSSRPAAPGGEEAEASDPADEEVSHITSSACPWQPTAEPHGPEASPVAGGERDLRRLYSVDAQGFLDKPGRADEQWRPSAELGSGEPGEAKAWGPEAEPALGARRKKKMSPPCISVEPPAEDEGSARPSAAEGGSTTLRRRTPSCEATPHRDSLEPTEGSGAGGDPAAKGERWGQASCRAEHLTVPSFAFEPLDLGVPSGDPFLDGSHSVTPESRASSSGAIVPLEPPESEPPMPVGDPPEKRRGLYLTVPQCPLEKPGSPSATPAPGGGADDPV
Method in brief: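 HEK293 cells stably expressing Cav3.2, plated overnight at 37°C, loaded 1 h at 37°C with 3 µM Fluo-4-AM in HBSS/Hepes pH 7.4, then washed. Compound in TEAC buffer (100 mM tetraethylammonium chloride, pH 7.2), 3-fold series from 10 µM to 0.05 nM, 3 min before CaCl2 to a final 10 mM. IC50 fitted sigmoidally to the fluorescence AUC against vehicle signal; mean of at least two independent experiments.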

[2] = Oral bioavailability in Wistar rat plasma at 2 mg/kg administered 2 hrs after aminobenzotriazol-treatment; type: ADME, organism-based
Method in brief: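 Rats dosed orally with the CYP inhibitor aminobenzotriazol 2 h before the iv dose of 0.2 mg/kg. Oral dose was 2 mg/kg.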

Cytochrome P450 2C9 = Cytochrome P450 2C9 (Homo sapiens, UniProt P11712); experiment: Inhibition of CYP2C9 (unknown origin); type: ADME
Sequence of Cytochrome P450 2C9 (P11712 whole entry): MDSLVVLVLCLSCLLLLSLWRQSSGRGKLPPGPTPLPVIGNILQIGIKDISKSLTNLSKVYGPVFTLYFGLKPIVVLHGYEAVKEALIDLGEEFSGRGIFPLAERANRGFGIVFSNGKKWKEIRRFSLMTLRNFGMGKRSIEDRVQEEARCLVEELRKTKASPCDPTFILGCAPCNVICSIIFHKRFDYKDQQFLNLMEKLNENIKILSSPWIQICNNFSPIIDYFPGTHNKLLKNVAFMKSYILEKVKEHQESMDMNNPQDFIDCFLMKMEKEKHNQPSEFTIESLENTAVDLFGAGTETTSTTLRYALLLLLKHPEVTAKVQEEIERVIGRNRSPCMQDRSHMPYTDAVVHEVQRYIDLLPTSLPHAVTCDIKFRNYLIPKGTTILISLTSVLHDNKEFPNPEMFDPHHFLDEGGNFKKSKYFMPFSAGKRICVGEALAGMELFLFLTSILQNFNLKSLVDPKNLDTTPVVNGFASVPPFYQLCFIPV

Cytochrome P450 3A4 = Cytochrome P450 3A4 (Homo sapiens, UniProt P08684); experiment: Inhibition of CYP3A4 (unknown origin) using testosterone as substrate; type: ADME
Sequence of Cytochrome P450 3A4 (P08684 whole entry): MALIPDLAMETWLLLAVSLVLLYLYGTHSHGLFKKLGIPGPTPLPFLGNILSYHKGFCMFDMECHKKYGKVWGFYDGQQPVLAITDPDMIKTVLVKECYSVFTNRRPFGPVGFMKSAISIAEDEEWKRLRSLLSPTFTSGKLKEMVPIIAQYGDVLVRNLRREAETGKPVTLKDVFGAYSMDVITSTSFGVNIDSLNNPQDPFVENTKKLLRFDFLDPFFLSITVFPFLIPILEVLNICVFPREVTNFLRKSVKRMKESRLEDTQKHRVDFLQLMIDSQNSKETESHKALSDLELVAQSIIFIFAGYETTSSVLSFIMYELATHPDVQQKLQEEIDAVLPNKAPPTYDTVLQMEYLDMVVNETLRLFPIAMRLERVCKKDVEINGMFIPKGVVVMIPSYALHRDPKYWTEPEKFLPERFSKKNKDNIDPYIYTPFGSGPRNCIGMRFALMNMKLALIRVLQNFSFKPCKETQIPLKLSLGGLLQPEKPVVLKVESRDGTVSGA

[3] = biological target: Voltage-dependent T-type calcium channel subunit alpha-1I (Homo sapiens, UniProt Q9P0X4); experiment: Inhibition of human T-type calcium channel Cav3.3 expressed in CHO cells assessed as inhibition of calcium tail current at -60 mV holding potential measured after 150 secs by QPatch assay; type: cell-based
Method in brief: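 CHO cells stably expressing human Cav3.1, Cav3.2 or Cav3.3, automated QPatch recording. 3-ms depolarization to +20 mV from a holding potential of -90 or -60 mV. Ca2+ tail current measured at -60 mV. Cs-glutamate internal and TEA-Cl external solution with 5 mM Ca2+. Effect read 150 s after application.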

O=C(Nc1ccc(F)cc1)N1N=C(c2ccncc2)CC1c1ccc(F)cc1 (stereo not given)
IC50 [1]: 33 nM | bioavailability [2]: 100% | IC50 (Cytochrome P450 2C9): 1800 nM | IC50 (Cytochrome P450 3A4): 1800 nM | IC50 [3]: 2000 nM
